Results reported in ChEMBL document CHEMBL4689842, “EUbOPEN Chemogenomics Library wave 1” (2021).

System: Fibroblast
Test: Multiplex assay against human fibroblast
Type: toxicity, cell-based
Procedure, shortened: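 Hoechst33342, BioTracker Green Microtubule Cytoskeleton Dye, MitoTracker Red and Annexin V Alexa Fluor 680 were added to live cells at seeding, and imaging on a CQ1 microscope at 37°C and 5% CO2 followed compound addition. Gating by CellPathfinder machine learning separated cells into Hoechst high-intensity objects or normal cells, then normal cells into healthy, pyknosed or fragmented nuclei, then pyknosed cells into mitotic or apoptotic. Per cents of healthy-nucleus cells are reported for the tubulin, mitochondrial-mass and membrane-permeability phenotypes.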

[1] = 12 h, 1 µM, compound concentration 1 uM, replicate 1
[2] = 12 h, 1 µM, compound concentration 1 uM, replicate 2
[3] = 12 h, 10 µM, compound concentration 10 uM, replicate 1
[4] = 12 h, 10 µM, compound concentration 10 uM, replicate 2
[5] = 24 h, 1 µM, compound concentration 1 uM, replicate 1
[6] = 24 h, 1 µM, compound concentration 1 uM, replicate 2
[7] = 24 h, 10 µM, compound concentration 10 uM, replicate 1
[8] = 24 h, 10 µM, compound concentration 10 uM, replicate 2
[9] = 48 h, 1 µM, compound concentration 1 uM, replicate 1
[10] = 48 h, 1 µM, compound concentration 1 uM, replicate 2
[11] = 48 h, 10 µM, compound concentration 10 uM, replicate 1
[12] = 48 h, 10 µM, compound concentration 10 uM, replicate 2

CCOc1cc(C(=O)N2CCC(N3CCN(C)CC3)CC2)ccc1Nc1ncc2c(n1)N(C1CCCC1)c1ccccc1C(=O)N2C
Population Apoptotic (%) [1]: 57%
Population Fragmented Nuclei (%) [1]: 27%
Population Healthy Nuclei (%) [1]: 42%
Population Hoechst High Intensity Objects (%) [1]: 13%
Population Membrane Permeable-Phenotype (%) [1]: 19%
Population Mitochondria Different-Phenotype (%) [1]: 27%
Population Mitotic Cells (%) [1]: 42%
Population Normal (%) [1]: 86%
Population Pyknosed Nuclei (%) [1]: 30%
Population Tubulin-Different-Phenotype (%) [1]: 60%
Total Cell Count [1]: 200
Population Apoptotic (%) [2]: 75%
Population Fragmented Nuclei (%) [2]: 6%
Population Healthy Nuclei (%) [2]: 80%
Population Hoechst High Intensity Objects (%) [2]: 10%
Population Membrane Permeable-Phenotype (%) [2]: 4%
Population Mitochondria Different-Phenotype (%) [2]: 76%
Population Mitotic Cells (%) [2]: 25%
Population Normal (%) [2]: 89%
Population Pyknosed Nuclei (%) [2]: 12%
Population Tubulin-Different-Phenotype (%) [2]: 48%
Total Cell Count [2]: 67
Population Apoptotic (%) [3]: 58%
Population Fragmented Nuclei (%) [3]: 30%
Population Healthy Nuclei (%) [3]: 44%
Population Hoechst High Intensity Objects (%) [3]: 19%
Population Membrane Permeable-Phenotype (%) [3]: 20%
Population Mitochondria Different-Phenotype (%) [3]: 56%
Population Mitotic Cells (%) [3]: 41%
Population Normal (%) [3]: 80%
Population Pyknosed Nuclei (%) [3]: 25%
Population Tubulin-Different-Phenotype (%) [3]: 86%
Total Cell Count [3]: 84
Population Apoptotic (%) [4]: 92%
Population Fragmented Nuclei (%) [4]: 21%
Population Healthy Nuclei (%) [4]: 50%
Population Hoechst High Intensity Objects (%) [4]: 6%
Population Membrane Permeable-Phenotype (%) [4]: 93%
Population Mitochondria Different-Phenotype (%) [4]: 97%
Population Mitotic Cells (%) [4]: 7%
Population Normal (%) [4]: 93%
Population Pyknosed Nuclei (%) [4]: 27%
Population Tubulin-Different-Phenotype (%) [4]: 100%
Total Cell Count [4]: 69
Population Apoptotic (%) [5]: 62%
Population Fragmented Nuclei (%) [5]: 29%
Population Healthy Nuclei (%) [5]: 49%
Population Hoechst High Intensity Objects (%) [5]: 11%
Population Membrane Permeable-Phenotype (%) [5]: 12%
Population Mitochondria Different-Phenotype (%) [5]: 17%
Population Mitotic Cells (%) [5]: 37%
Population Normal (%) [5]: 88%
Population Pyknosed Nuclei (%) [5]: 20%
Population Tubulin-Different-Phenotype (%) [5]: 42%
Total Cell Count [5]: 205
Population Apoptotic (%) [6]: 22%
Population Fragmented Nuclei (%) [6]: 16%
Population Healthy Nuclei (%) [6]: 72%
Population Hoechst High Intensity Objects (%) [6]: 5%
Population Membrane Permeable-Phenotype (%) [6]: 5%
Population Mitochondria Different-Phenotype (%) [6]: 65%
Population Mitotic Cells (%) [6]: 77%
Population Normal (%) [6]: 94%
Population Pyknosed Nuclei (%) [6]: 11%
Population Tubulin-Different-Phenotype (%) [6]: 27%
Total Cell Count [6]: 71
Population Apoptotic (%) [7]: 76%
Population Fragmented Nuclei (%) [7]: 41%
Population Healthy Nuclei (%) [7]: 26%
Population Hoechst High Intensity Objects (%) [7]: 28%
Population Membrane Permeable-Phenotype (%) [7]: 21%
Population Mitochondria Different-Phenotype (%) [7]: 85%
Population Mitotic Cells (%) [7]: 23%
Population Normal (%) [7]: 71%
Population Pyknosed Nuclei (%) [7]: 32%
Population Tubulin-Different-Phenotype (%) [7]: 92%
Total Cell Count [7]: 74
Population Apoptotic (%) [8]: 88%
Population Fragmented Nuclei (%) [8]: 10%
Population Healthy Nuclei (%) [8]: 30%
Population Hoechst High Intensity Objects (%) [8]: 11%
Population Membrane Permeable-Phenotype (%) [8]: 100%
Population Mitochondria Different-Phenotype (%) [8]: 96%
Population Mitotic Cells (%) [8]: 11%
Population Normal (%) [8]: 88%
Population Pyknosed Nuclei (%) [8]: 59%
Population Tubulin-Different-Phenotype (%) [8]: 100%
Total Cell Count [8]: 85
Population Apoptotic (%) [9]: 78%
Population Fragmented Nuclei (%) [9]: 37%
Population Healthy Nuclei (%) [9]: 51%
Population Hoechst High Intensity Objects (%) [9]: 15%
Population Membrane Permeable-Phenotype (%) [9]: 13%
Population Mitochondria Different-Phenotype (%) [9]: 8%
Population Mitotic Cells (%) [9]: 21%
Population Normal (%) [9]: 84%
Population Pyknosed Nuclei (%) [9]: 10%
Population Tubulin-Different-Phenotype (%) [9]: 43%
Total Cell Count [9]: 213
Population Apoptotic (%) [10]: 100%
Population Fragmented Nuclei (%) [10]: 29%
Population Healthy Nuclei (%) [10]: 67%
Population Hoechst High Intensity Objects (%) [10]: 18%
Population Membrane Permeable-Phenotype (%) [10]: 14%
Population Mitochondria Different-Phenotype (%) [10]: 20%
Population Mitotic Cells (%) [10]: 0%
Population Normal (%) [10]: 81%
Population Pyknosed Nuclei (%) [10]: 3%
Population Tubulin-Different-Phenotype (%) [10]: 63%
Total Cell Count [10]: 116
Population Apoptotic (%) [11]: 88%
Population Fragmented Nuclei (%) [11]: 35%
Population Healthy Nuclei (%) [11]: 26%
Population Hoechst High Intensity Objects (%) [11]: 25%
Population Membrane Permeable-Phenotype (%) [11]: 33%
Population Mitochondria Different-Phenotype (%) [11]: 41%
Population Mitotic Cells (%) [11]: 11%
Population Normal (%) [11]: 75%
Population Pyknosed Nuclei (%) [11]: 37%
Population Tubulin-Different-Phenotype (%) [11]: 66%
Total Cell Count [11]: 60
Population Apoptotic (%) [12]: 93%
Population Fragmented Nuclei (%) [12]: 34%
Population Healthy Nuclei (%) [12]: 46%
Population Hoechst High Intensity Objects (%) [12]: 32%
Population Membrane Permeable-Phenotype (%) [12]: 5%
Population Mitochondria Different-Phenotype (%) [12]: 78%
Population Mitotic Cells (%) [12]: 6%
Population Normal (%) [12]: 67%
Population Pyknosed Nuclei (%) [12]: 18%
Population Tubulin-Different-Phenotype (%) [12]: 89%
Total Cell Count [12]: 120
